In the library only some 3.8% were active in any assay of this set; here they are far more common.
Xi reactivation: reactivates the inactive X chromosome in mouse fibroblasts. XiGFP mouse fibroblasts, % GFP-positive cells imaging, 3 d; cells co-treated with 5-aza-dC sensitizer; scaled so ellipticine positive control = 100%. 360,000 tested, 0.055% active. activation, % at 7.58 µM;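 active = mean normalized replicate activation at least 10% and every replicate at or above 10%; inconclusive = only one of the two criteria met; inactive = mean below 10% and not all replicates reach 10%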;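 also: 0% = median of on-plate neutral control wells and 100% = ellipticine 6 µM median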
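Material: XiGFP fibroblasts, SV40-immortalized. Buffer or medium: DMEM plus 5-aza-dC sensitizer. Compound: single concentration per compound, delivered by pin transfer. Times: 3 days compound exposure. Controls: ellipticine 6 µM.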
DENV2 CPE rescue: protects cells from dengue virus 2 cytopathic effect; DENV2-infected cells, cytopathic effect rescue, plate reader; AID 651640; CPE inhibition, % at 9.99 µM; 350,000 tested, 1.7% active; in the data active = CPE inhibition above about 20%, passing the limit was not always enough; inconclusive = no clear call, values can overlap the other calls; tested in BHK-21 cells;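 also: 0% = median of neutral control wells and 100% = median of positive control wells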
FN deposit inh: fibronectin deposition inhibition; AH1F fibroblasts, Alexa488-fibronectin deposition fluorescence, overnight; inhibition, % at 12.6 µM; 350,000 tested, 0.086% active; AID 743247;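 active = mean inhibition across replicates of 30% or more, regardless of how many single replicates reach that level; inconclusive = mean under 30% yet at least half of replicates reach 30%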;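 also: positive control wells lacked labelled fibronectin entirely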
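Measured by – fluorescence 485/525 nm · System – AH1F fibroblast monolayer, labelled fibronectin deposition · Amount – 10000 cells per well · Buffer or medium – serum-reduced DMEM (2% serum) · Doses – single dose, pinned · Also added – fluorescent fibronectin at 24 nM final · Schedule – 1 h cell attachment, overnight exposure to compound and label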
ARNT TACC3 PPI: ARNT/TACC3 interaction disruption; AlphaScreen His-ARNT PAS-B/GST-TACC3 binding, luminescence; TACC3 fragment carries E629A point mutation; inhibition, % at 9.99 µM; Q9Y6A5; 390,000 tested, 0.66% active;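 active = mean inhibition of replicates at least 50% and at least half of replicates each reaching 50%; inconclusive = half or more replicates reach 50% but mean below 50%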;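 also: 0% = complete ARNT plus TACC3 wells and 100% = ARNT alone without TACC3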
SIRT5 inh: inhibitors of human sirtuin-5 desuccinylase. inhibition, % at 15 µM. 330,000 tested, 1.1% active. Purified SirT5, succinyl-peptide AMC, trypsin-coupled fluorescence. AID 652115. Q9NXA8; in the data active = inhibition above about 15%; inconclusive = no clear call, values can overlap the other calls
Target sequence (Q9NXA8 whole entry, looked up): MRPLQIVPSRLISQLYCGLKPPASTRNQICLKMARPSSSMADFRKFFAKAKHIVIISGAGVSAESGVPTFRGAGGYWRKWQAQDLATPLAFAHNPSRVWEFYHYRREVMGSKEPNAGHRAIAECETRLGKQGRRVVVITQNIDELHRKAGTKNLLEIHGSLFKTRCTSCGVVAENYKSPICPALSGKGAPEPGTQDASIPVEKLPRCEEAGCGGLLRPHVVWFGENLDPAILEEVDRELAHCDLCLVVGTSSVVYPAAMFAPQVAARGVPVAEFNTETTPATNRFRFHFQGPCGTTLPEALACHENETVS
FGF22 binding: shifts melting point of recombinant human FGF22; recombinant FGF22 thermal shift, SYPRO orange fluorescence; percent of sucrose octasulfate shift, DMSO zero; Q9HCT0; activity (Tm shift, normalised), % at 9.99 µM; 340,000 tested, 1.5% active;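 active = mean Tm shift, scaled 0 neutral to 100 positive control, at about 1.3% or above, every replicate too, limit read from the data; inconclusive = no clear call, values can overlap the other calls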
Target sequence (Q9HCT0 whole entry, looked up): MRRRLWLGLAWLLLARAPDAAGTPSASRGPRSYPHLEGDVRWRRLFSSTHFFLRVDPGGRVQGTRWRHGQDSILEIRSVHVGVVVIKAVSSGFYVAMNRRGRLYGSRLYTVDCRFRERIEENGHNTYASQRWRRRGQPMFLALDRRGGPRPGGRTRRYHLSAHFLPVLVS
* hit, by the source's call; ? = inconclusive; nt = no result given; ! = a repeat was not active.

SMILES | Xi reactivation | DENV2 CPE rescue | FN deposit inh | ARNT TACC3 PPI | SIRT5 inh | FGF22 binding
O=S1(=O)CCO[C@H]2Cc3ccccc3[C@H]2N1Cc1ccc(Cl)cc1 | 0 | 85* | 3 | -2 | nt | 0
COc1cccc(NC(=O)N2CC(=O)N3[C@H](C2)[C@H](c2ccc(C#CC4CCCC4)cc2)[C@@H]3CO)c1 | 0 | 14 | -5 | nt | 8 | 0
C[C@H](CO)N1C[C@H](C)[C@H](CN(C)C(=O)C2CCC2)Oc2ncc(Br)cc2C1=O | -1 | nt | nt | nt | nt | nt
Cc1c(-c2cc(C(=O)O)no2)cnn1C | 0 | -4 | 4 | 0 | -2 | 0
Cc1noc(C)c1NC(=O)N(C)C[C@@H]1Oc2c(NC(=O)Nc3ccc(C(F)(F)F)cc3)cccc2C(=O)N([C@@H](C)CO)C[C@H]1C | nt | 7 | nt | 1 | 0 | 0
Cn1cnc(S(=O)(=O)N[C@@H]2C=C[C@H](CC(=O)N3CCN(c4ccccc4)CC3)O[C@@H]2CO)c1 | 0 | 94* | 2 | nt | 1 | 1
Cc1noc(C)c1NC(=O)N(C)C[C@H]1OCCCC[C@@H](C)Oc2ccc(NS(=O)(=O)c3ccc(F)cc3)cc2C(=O)N([C@@H](C)CO)C[C@@H]1C | 1 | 0 | 2 | 1 | 5 | 0
CC(=Cc1ccccc1)C=C1SC(=S)N(CCCC(=O)Nc2ccc(C(=O)O)c(O)c2)C1=O | 0 | -15 | -6 | nt | 60* | 2.6*
COc1ccccc1-c1ccc2c(c1)O[C@H](CN(C)S(=O)(=O)c1ccc(F)cc1)[C@H](C)CN([C@H](C)CO)S2(=O)=O | -1 | 7 | nt | 9 | 26* | 0
CC(C)CN1CCCC(N2CCN(c3cccc(Cl)c3)CC2)C1 (centres undefined) | 0 | 27* | -5 | 3 | -2 | 0
C[C@H]1CCCCO[C@@H](CN(C)S(=O)(=O)c2cn(C)cn2)[C@@H](C)CN([C@@H](C)CO)C(=O)c2cc(NS(=O)(=O)c3cccs3)ccc2O1 | 0 | -2 | nt | 1 | -1 | 0
CC(C)CC#Cc1ccc2c(c1)O[C@@H](CN(C)Cc1ccc3c(c1)OCO3)[C@@H](C)CN([C@@H](C)CO)S2(=O)=O | 0 | -2 | 6 | 19 | 14* | nt
ON=C1c2ccccc2-c2ccccc21 | 1 | -8 | 7 | -5 | -2 | 0
CC(=O)N1[C@H](CO)[C@H](c2ccccc2)C12CN(Cc1nccs1)C2 | 0 | 10 | nt | nt | 11 | 0
O=Nc1nc2ncccn2c1-c1ccccc1 | 0 | -5 | nt | -7 | nt | 0
Cc1cccc(/N=C/c2c(O)cc(C)oc2=O)n1 | nt | nt | nt | -1 | 15* | nt
O=C(Nc1cccc(Cl)c1)N1[C@@H]2CNC[C@H]1C2c1ccc(-c2ccccc2)cc1 (some centres undefined) | 0 | 67*! | -4 | nt | 2 | nt
O=[N+]([O-])c1ccc(Cl)c(S(=O)(=O)Nc2ccc3cn[nH]c3c2)c1 | 0 | 6 | -4 | 8 | -4 | 0
Cc1cc([N+](=O)[O-])nn1CC(=O)N/N=C/c1ccccc1F | 0 | -4 | -5 | -8 | -8 | 0
CC(=O)Nc1cccc(NC(=O)c2ccc(COc3ccccc3)cc2)c1 | 0 | 9 | 6 | -10 | nt | 43*
CC1CCN(C(=O)COC(=O)c2cc3ccccc3oc2=O)CC1 | 0 | 54* | 10 | nt | nt | 44*
C[C@H](CO)N1C[C@H](C)[C@H](CN(C)C(=O)Cc2ccccn2)Oc2ncc(-c3ccc(F)cc3)cc2C1=O | 0 | 0 | -2 | -9 | -6 | 0
Cc1ccc(C(=O)OCC(=O)NCCN2C(=O)CSC2=O)cc1[N+](=O)[O-] | 0 | 2 | 3 | -12 | -3 | 0
COc1ccc(S(=O)(=O)Nc2ccc3c(c2)C(=O)N([C@@H](C)CO)C[C@H](C)[C@H](CN(C)C(=O)Nc2ccc(C(F)(F)F)cc2)O3)cc1 | -1 | -1 | -3 | -6 | 5 | 0
CC(Sc1ccsc1[N+](=O)[O-])C(=O)N1CCN(c2ccccn2)CC1 (centres undefined) | 0 | -5 | -2 | 2 | -1 | 44*
O=C(c1ccc(-c2cccc(C(F)(F)F)c2)o1)N1CCCCCCC1 | 0 | 3 | -1 | nt | -6 | 0
CN(C=O)c1ccc(CSc2ccccc2)cc1 | 3 | 9 | -2 | 3 | 36* | 0

Screens: PubChem, Broad Institute
